Data: paper PMC2937276 (Molecular cancer therapeutics, 2010)

Tests used:
GBM culture 41 = test: XTT cell proliferation assay; type: cell-based, Mouse; conditions: mouse GBM culture 41; 36 hours; mean of three experiments ± SD
Procedure, shortened: (§1)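 Primary human or mouse GBM cultures (DMEM, 10% FBS) were seeded at 5000 cells per 96-well well. Cells were cultured with test compound or vehicle for 36 h. Proliferation was read by XTT assay in quadruplicate. IC50 came from nonlinear-regression curve fitting.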

GBM culture 2227 = test: XTT cell proliferation assay; type: cell-based, Mouse; conditions: mouse GBM culture 2227; 36 hours; mean of three experiments ± SD
Procedure, shortened: as §1

[1] = in vivo
GBM culture 2415 = test: XTT cell proliferation assay; type: cell-based, Mouse; conditions: mouse GBM culture 2415; 36 hours; mean of three experiments ± SD
Procedure, shortened: as §1

GBM culture GBM-1 = test: XTT cell proliferation assay; type: cell-based, Mouse; conditions: mouse GBM culture GBM-1; 36 hours; mean of three experiments ± SD
Procedure, shortened: as §1

GBM culture 2736 = test: XTT cell proliferation assay; type: cell-based, Mouse; conditions: mouse GBM culture 2736; 36 hours; mean of three experiments ± SD
Procedure, shortened: as §1

GBM culture GBM8 = test: XTT cell proliferation assay; type: cell-based, Human; conditions: human GBM culture GBM8; 36 hours; mean of three experiments ± SD
Procedure, shortened: as §1

GBM culture 103 = test: XTT cell proliferation assay; type: cell-based, Mouse; conditions: mouse GBM culture 103; 36 hours; mean of three experiments ± SD
Procedure, shortened: as §1

GBM culture GBM12 = test: XTT cell proliferation assay; type: cell-based, Human; conditions: human GBM culture GBM12; 36 hours; mean of three experiments ± SD
Procedure, shortened: as §1

GBM culture GBM15 = test: XTT cell proliferation assay; type: cell-based, Human; conditions: human GBM culture GBM15; 36 hours; mean of three experiments ± SD
Procedure, shortened: as §1

GBM culture GBM22 = test: XTT cell proliferation assay; type: cell-based, Human; conditions: human GBM culture GBM22; 36 hours; mean of three experiments ± SD
Procedure, shortened: as §1

GBM culture 42 = test: XTT cell proliferation assay; type: cell-based, Mouse; conditions: mouse GBM culture 42; 36 hours; mean of three experiments ± SD
Procedure, shortened: as §1

[2] = in clinical evaluation for various cancers; cited from earlier work
GBM culture GBM43 = test: XTT cell proliferation assay; type: cell-based, Human; conditions: human GBM culture GBM43; 36 hours; mean of three experiments ± SD
Procedure, shortened: as §1

GBM culture 2000 = test: XTT cell proliferation assay; type: cell-based, Mouse; conditions: mouse GBM culture 2000; 36 hours; mean of three experiments ± SD
Procedure, shortened: as §1

GBM culture GBM59 = test: XTT cell proliferation assay; type: cell-based, Human; conditions: human GBM culture GBM59; 36 hours; mean of three experiments ± SD
Procedure, shortened: as §1

GBM culture 2231 = test: XTT cell proliferation assay; type: cell-based, Mouse; conditions: mouse GBM culture 2231; 36 hours; mean of three experiments ± SD
Procedure, shortened: as §1

GBM culture GBM6 = test: XTT cell proliferation assay; type: cell-based, Human; conditions: human GBM culture GBM6; 36 hours; mean of three experiments ± SD
Procedure, shortened: as §1

GBM culture GBM39 = test: XTT cell proliferation assay; type: cell-based, Human; conditions: human GBM culture GBM39; 36 hours; mean of three experiments ± SD
Procedure, shortened: as §1

GBM culture 2414 = test: XTT cell proliferation assay; type: cell-based, Mouse; conditions: mouse GBM culture 2414; 36 hours; mean of three experiments ± SD
Procedure, shortened: as §1

GBM culture 69 = test: XTT cell proliferation assay; type: cell-based, Mouse; conditions: mouse GBM culture 69; 36 hours; mean of three experiments ± SD
Procedure, shortened: as §1

GBM culture 102 = test: XTT cell proliferation assay; type: cell-based, Mouse; conditions: mouse GBM culture 102; 36 hours; mean of three experiments ± SD
Procedure, shortened: as §1

GBM culture 46 = test: XTT cell proliferation assay; type: cell-based, Mouse; conditions: mouse GBM culture 46; 36 hours; mean of three experiments ± SD
Procedure, shortened: as §1

GBM culture GBM-2 = test: XTT cell proliferation assay; type: cell-based, Mouse; conditions: mouse GBM culture GBM-2; 36 hours; mean of three experiments ± SD
Procedure, shortened: as §1

With `C=CCNC1=C2C[C@@H](C)C[C@H](OC)[C@H](O)[C@@H](C)/C=C(\C)[C@H](OC(N)=O)[C@@H](OC)/C=C\C=C(/C)C(=O)NC(=CC1=O)C2=O` [17-AAG, 17-allylamino-17-demethoxygeldanamycin, reference compound] the IC50 (GBM culture 41) was 100 ± 5 nM, the IC50 (GBM culture 2227) was 712 ± 54.4 nM and the “accumulation in mouse brain” value ([1]; ip) was “rapidly declines to undetectable levels”. The Brain concentration ([1]; mouse) was 2.6 ng/g, the IC50 (GBM culture 2415) was 329 ± 50.1 nM and the IC50 (GBM culture GBM-1) was 208 ± 9.6 nM. The IC50 (GBM culture 2736) was 381 ± 24.1 nM, the IC50 (GBM culture GBM8) was 8010 ± 543 nM and the IC50 (GBM culture 103) was 794 ± 28.7 nM. For the same compound, the IC50 (GBM culture GBM12) was 2580 ± 166 nM, the IC50 (GBM culture GBM15) was 110 ± 13.4 nM and the IC50 (GBM culture GBM22) was 4670 ± 148 nM. For the same compound, the IC50 (GBM culture 42) was 166 ± 24.9 nM, the toxicity on exposure [2] was “dose-limiting hepatotoxicity” and the IC50 (GBM culture GBM43) was 86.9 ± 2.3 nM. For the same compound, the IC50 (GBM culture 2000) was 345 ± 75.5 nM, the IC50 (GBM culture GBM59) was 211 ± 11 nM and the IC50 (GBM culture 2231) was 737 ± 72 nM. The IC50 (GBM culture GBM6) was 531.7 ± 5 nM, the IC50 (GBM culture GBM39) was 241.7 ± 1.2 nM and the IC50 (GBM culture 2414) was 205 ± 13.1 nM. The IC50 (GBM culture 69) was 91 ± 4.3 nM, the IC50 (GBM culture 102) was 626.2 ± 6 nM and the IC50 (GBM culture 46) was 91.9 ± 1.4 nM. The IC50 (GBM culture GBM-2) was 1100 ± 119 nM.
